Measured values as given in ChEMBL document CHEMBL1156777, “Synthesis and antiprotozoal activity of cationic 1,4-diphenyl-1H-1,2,3-triazoles” (J Med Chem, 2010).

Key:
Plasmodium falciparum = assay: Antiplasmodial activity against chloroquine-resistant Plasmodium falciparum K1 infected in human erythrocytes after 48 hrs assessed as [3H]hypoxanthine incorporation by liquid scintillation counting; format: functional, organism-based
Leishmania donovani = assay: Antileishmanial activity against Leishmania donovani MHOM/SD/62/1S-CL2D; format: functional, organism-based
Method in brief: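 Axenic amastigotes (MHOM/SD/62/1S-CL2_D) adapted from promastigotes and grown in amastigote medium at 37 °C. 6 × 10⁴ parasites per well were exposed to 2-fold serial dilutions for 72 h at 37 °C in humidified 5% CO₂. Growth was read with tetrazolium CellTiter reagent as absorbance at 490 nm. IC50 came from a four-parameter dose–response fit; duplicate determinations were averaged.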

[1] = tested on: Trypanosoma brucei rhodesiense; assay: Antitrypanosomal activity against Trypanosoma brucei rhodesiense STIB900 infected in NMRI mouse assessed as mean parasitemia relaps day at 5 mg/kg, ip; format: functional; conditions: route intraperitoneal
Method in brief: (§1)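 Female NMRI mice infected ip with 2 × 10⁴ STIB900 bloodstream forms. Groups of four dosed ip daily on days 3–6 postinfection; compounds in DMSO diluted with water to 10% final DMSO. Untreated infected controls. Tail-blood parasitaemia checked on days 7 and 10, twice weekly to day 30, then weekly to day 60. Relapse day recorded for mean relapse day; cure means parasite-free survival to day 60.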

[2] = tested on: Trypanosoma brucei rhodesiense; assay: Antitrypanosomal activity against Trypanosoma brucei rhodesiense STIB900 after 70 hrs by alamar blue assay; format: functional, organism-based; conditions: STIB900, 70 h
[3] = Selectivity index, ratio of IC50 for rat L6 cells to IC50 for Trypanosoma brucei rhodesiense STIB900; format: toxicity, cell-based; conditions: read-out: Ratio IC50
Method in brief: (§2)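 Each index is L6 IC50 divided by parasite IC50. L6 values are from the 70 h resazurin assay. T. b. rhodesiense STIB900 values are from the 70 h resazurin assay. P. falciparum K1 values are from erythrocytic-stage [³H]-hypoxanthine incorporation: 48 h drug exposure, then 24 h with label. L. donovani values are from the 72 h axenic amastigote CellTiter assay.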

[4] = Selectivity index, ratio of IC50 for rat L6 cells to IC50 for Plasmodium falciparum K1; format: toxicity, cell-based; conditions: read-out: Ratio IC50; method in brief: as §2
L6 = assay: Cytotoxicity against rat L6 cells after 70 hrs by alamar blue assay; format: cell-based; conditions: L6, 70 h
Method in brief: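 Cells were exposed to serial dilutions for 70 h at 37 °C, 5% CO₂, then given resazurin for 2–3 h. IC50 came from sigmoidal curves; two independent runs in duplicate. Top concentration was 90 μg/mL, converted to μM by molecular weight.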

[5] = Selectivity index, ratio of IC50 for rat L6 cells to IC50 for Leishmania donovani MHOM/SD/62/1S-CL2D; format: toxicity, cell-based; conditions: read-out: Ratio IC50; method in brief: as §2
Mus musculus = assay: Toxicity in NMRI mouse infected with Trypanosoma brucei rhodesiense STIB900 assessed as survival at 5 mg/kg, ip after administered for 4 consecutive days from day 3 postinfection measured after 7 to 30 days; format: organism-based; design: dose 5 mg/kg, route intraperitoneal; conditions: in vivo; method in brief: as §1

| Structure (SMILES) | IC50 (Plasmodium falciparum) [nM] | IC50 (Leishmania donovani) [nM] | Activity [1] [days] | IC50 [2] [nM] | selectivity ratio [3] | selectivity ratio [4] | IC50 (L6) [nM] | selectivity ratio [5] | Activity (Mus musculus) |
| --- | --- | --- | --- | --- | --- | --- | --- | --- | --- |
| Cl.Cl.N=C(N)c1ccc(-c2cn(-c3cccc(C(=N)N)c3)nn2)cc1 | 4 | 17000 | 18 | 6 | 14300 | 21500 | 86000 | 5 | – |
| COc1ccc(C(=N)N)cc1-c1cn(-c2ccc(C(=N)N)cc2)nn1.Cl.Cl | 7 | 4300 | 15.5 | 8 | > 24800 | > 28300 | > 198000 | > 46 | – |
| CC(C)NC(=N)c1ccc(-n2cc(-c3ccc(C(=N)NC(C)C)cc3O)nn2)cc1.Cl.Cl | 7 | > 50000 | – | 37 | > 4860 | > 25700 | > 180000 | – | Non-toxic |
| CC(C)NC(=N)c1ccc(-c2cn(-c3ccc(C(=N)NC(C)C)cc3)nn2)cc1.Cl.Cl | 5 | 25000 | 8 | 201 | > 910 | > 36600 | > 183000 | > 7 | – |
| COc1cc(C(=N)N)ccc1-c1cn(-c2ccc(C(=N)N)cc2)nn1.Cl.Cl | 2 | 13000 | 60 | 31 | 1920 | 29700 | 59400 | 5 | – |
| COc1cc(C(=N)N)ccc1-n1cc(-c2ccc(C(=N)N)cc2)nn1.Cl.Cl | 9 | > 40000 | 34 | 38 | > 4820 | > 20300 | > 183000 | – | Toxic |
| Cl.Cl.N=C(N)c1cccc(-n2cc(-c3ccc(C(=N)N)cc3O)nn2)c1 | 7 | 8000 | 39 | 8 | > 26200 | > 30000 | > 210000 | > 26 | – |
| Cl.Cl.N=C(N)c1ccc(-n2cc(-c3cccc(C(=N)N)c3)nn2)cc1 | 3 | 12000 | 17.33 | 8 | 1080 | 2870 | 8600 | < 1 | – |
| Oc1cc(C2=NCCN2)ccc1-c1cn(-c2cccc(C3=NCCN3)c2)nn1 | 16 | > 100000 | – | 606 | > 302 | > 11400 | > 183000 | – | – |
| Oc1cc(C2=NCCN2)ccc1-n1cc(-c2cccc(C3=NCCN3)c2)nn1 | 159 | > 100000 | – | 11100 | > 17 | > 1180 | > 187000 | – | – |
| N=C(N)c1ccc(-c2cn(-c3ccc(C(=N)N)cc3O)nn2)cc1 | 170 | > 100000 | – | 501 | > 431 | > 1270 | > 216000 | – | – |
| COc1cc(C(=N)NC(C)C)ccc1-c1cn(-c2cccc(C(=N)NC(C)C)c2)nn1 | 34 | 32000 | – | 703 | > 242 | > 5000 | > 170000 | > 5 | – |
| COc1cc(C(=N)NC(C)C)ccc1-n1cc(-c2cccc(C(=N)NC(C)C)c2)nn1 | 55 | > 100000 | – | 1960 | > 81 | > 2890 | > 159000 | – | – |
| CC(C)NC(=N)c1ccc(-n2cc(-c3cccc(C(=N)NC(C)C)c3)nn2)cc1 | 38 | > 100000 | – | 539 | > 353 | > 5000 | > 190000 | – | – |
| Cl.Cl.N=C(N)c1ccc(-n2cc(-c3cc(C(=N)N)ccc3O)nn2)cc1 | 22 | > 50000 | – | 6 | > 36500 | > 9960 | > 219000 | – | Non-toxic |
| COc1ccc(C(=N)N)cc1-n1cc(-c2cccc(C(=N)N)c2)nn1.Cl.Cl | 28 | > 100000 | 17 | 47 | > 4770 | > 8000 | > 224000 | – | Toxic |
| c1cc(C2=NCCN2)cc(-c2cn(-c3ccc(C4=NCCN4)cc3)nn2)c1 | 84 | > 100000 | – | 200 | 635 | 1510 | 127000 | – | – |

| Structure (SMILES) | IC50 (Plasmodium falciparum) [nM] | IC50 (Leishmania donovani) [nM] | Activity [1] [days] | IC50 [2] [nM] | selectivity ratio [3] | selectivity ratio [4] | IC50 (L6) [nM] | selectivity ratio [5] | Activity (Mus musculus) |
| --- | --- | --- | --- | --- | --- | --- | --- | --- | --- |
| Cl.Cl.N=C(N)c1cccc(-c2cn(-c3ccc(C(=N)N)cc3O)nn2)c1 | – | > 100000 | 14 | 175 | > 1190 | > 1190 | > 209000 | – | Toxic |
| Oc1ccc(C2=NCCN2)cc1-c1cn(-c2cccc(C3=NCCN3)c2)nn1 | 52 | > 100000 | – | 11700 | > 16 | > 3520 | > 183000 | – | – |
| COc1cc(C2=NCCN2)ccc1-n1cc(-c2cccc(C3=NCCN3)c2)nn1 | 58 | > 100000 | – | 1870 | > 93 | > 2980 | > 173000 | – | – |
| COc1ccc(C(=N)NC(C)C)cc1-n1cc(-c2ccc(C(=N)NC(C)C)cc2)nn1 | 195 | > 100000 | – | 447 | > 387 | > 887 | > 173000 | – | – |
| COc1ccc(C2=NCCN2)cc1-c1cn(-c2ccc(C3=NCCN3)cc2)nn1.Cl.Cl | 10 | > 100000 | 26 | 21 | > 8950 | > 18800 | > 188000 | – | Toxic |
| CC(C)NC(=N)c1cccc(-n2cc(-c3cc(C(=N)NC(C)C)ccc3O)nn2)c1 | 229 | > 100000 | – | 10900 | > 16 | > 742 | > 170000 | – | – |
| COc1ccc(C2=NCCN2)cc1-n1cc(-c2ccc(C3=NCCN3)cc2)nn1 | 22 | > 100000 | – | 162 | > 1050 | > 7730 | > 170000 | – | – |
| COc1ccc(C(=N)N)cc1-n1cc(-c2ccc(C(=N)N)cc2)nn1.Cl.Cl | 17 | 31000 | 23 | 16 | > 12600 | > 11800 | > 201000 | > 6 | – |
| Cl.Cl.c1cc(-c2cn(-c3ccc(C4=NCCN4)cc3)nn2)ccc1C1=NCCN1 | 2 | > 100000 | 8 | 53 | 1910 | 50500 | 101000 | – | Toxic |
| COc1ccc(C(=N)NC(C)C)cc1-c1cn(-c2cccc(C(=N)NC(C)C)c2)nn1 | 106 | > 100000 | – | 1250 | > 141 | > 1660 | > 176000 | – | – |
| CC(C)NC(=N)c1ccc(-c2cn(-c3cc(C(=N)NC(C)C)ccc3O)nn2)cc1 | 5270 | > 100000 | – | 15100 | > 11 | > 32 | > 170000 | – | – |
| COc1cc(C2=NCCN2)ccc1-n1cc(-c2ccc(C3=NCCN3)cc2)nn1 | 17 | > 100000 | – | 675 | > 261 | > 10400 | > 176000 | – | – |
| CC(C)NC(=N)c1cccc(-n2cc(-c3ccc(C(=N)NC(C)C)cc3O)nn2)c1.Cl.Cl | 49 | > 100000 | 18 | 77 | > 2270 | > 3570 | > 175000 | – | – |
| Oc1ccc(C2=NCCN2)cc1-n1cc(-c2cccc(C3=NCCN3)c2)nn1 | 325 | > 100000 | – | 102000 | > 2 | > 535 | > 174000 | – | – |
| COc1cc(C(=N)NC(C)C)ccc1-n1cc(-c2ccc(C(=N)NC(C)C)cc2)nn1 | 19 | > 100000 | – | 328 | > 500 | > 8630 | > 164000 | – | – |
| CC(C)NC(=N)c1ccc(-c2cn(-c3cccc(C(=N)NC(C)C)c3)nn2)cc1 | 43 | 58000 | – | 462 | 418 | 4490 | 193000 | 3 | – |
